# Results: ChEMBL document CHEMBL4145554, “Structure-activity relationships of talaumidin derivatives: Their neurite-outgrowth promotion in vitro and optic nerve regeneration in vivo” (Eur J Med Chem, 2018)
# Active and inactive are the calls of the source. The calls are words filed in the database; no cut-off is given here.
# Test system: PC-12
# Assay: Neurite-outgrowth promoting activity in NGF-differentiated rat PC12 cells assessed as increase in neurite length at 30 uM after 4 days by methylene blue staining based phase contrast microscopic method
# Assay type: functional, cell-based
# In short: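 Cells seeded at 8 × 10^3 cells/cm2 in DMEM/10% HS/5% FBS/antibiotics, 24 h, 37 °C, 5% CO2; medium then switched to DMEM/2% HS/1% FBS with test sample plus 2 ng/mL NGF for 4 days, triplicate wells. Fixed in 4% paraformaldehyde, methylene blue stained; longest neurite of 5 differentiated cells in 5 random images per well measured, ≥100 cells per sample; Dunnett's t-test.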
row,SMILES,Activity
1,C[C@@H]1[C@H](C)[C@H](c2ccc(O)cc2)O[C@@H]1c1ccc(O)cc1,Active
2,Cc1c(-c2ccc3c(c2)OCO3)oc(-c2ccc3c(c2)OCO3)c1C,Active
3,COc1cc([C@H]2O[C@H](c3ccc4c(c3)OCO4)[C@@H](C)[C@@H]2C)ccc1O,Active
4,Cc1ccc(-c2oc(-c3ccc(C)cc3)c(C)c2C)cc1,Active
5,COc1cc([C@H]2O[C@@H](c3ccc4c(c3)OCO4)[C@@H](C)[C@H]2C)ccc1O,Active
6,COc1cc(-c2oc(-c3ccc4c(c3)OCO4)c(C)c2C)ccc1O,Active
7,Cc1c(-c2ccc(O)cc2)oc(-c2ccc(O)cc2)c1C,Active
8,COc1ccc(-c2oc(-c3ccc(OC)cc3)c(C)c2C)cc1,Active
9,C[C@@H]1[C@H](C)CO[C@@H]1c1ccc2c(c1)OCO2,inactive
10,COc1cc([C@H]2O[C@@H](c3ccc(O)c(OC)c3)[C@@H](C)[C@H]2C)ccc1O,Active
11,Cc1ccc([C@H]2O[C@@H](c3ccc(C)cc3)[C@@H](C)[C@H]2C)cc1,Active
12,COc1cc(C2OC(c3ccc4c(c3)OCO4)C(C)C2C)ccc1O (racemic),Active
13,COc1ccc([C@H]2O[C@@H](c3ccc(OC)cc3)[C@@H](C)[C@H]2C)cc1,Active
14,c1cc2c(cc1[C@@H]1CC[C@H](c3ccc4c(c3)OCO4)O1)OCO2,Active
15,COc1cc(-c2oc(-c3ccc(O)c(OC)c3)c(C)c2C)ccc1O,Active

# Test system: Mus musculus
# Assay: In vivo neurite-outgrowth promoting activity in C57BL/6 mouse assessed as regeneration of injured optic nerve by measuring GAP-43 positive axons extending over injury site at 30 uM measured 2 weeks post optic nerve injury by fluorescence microscopic method
# Assay type: functional, organism-based
# In short: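 Male mice, 9 weeks old, anesthetized with intraperitoneal sodium pentobarbital (30e40 mg/kg); optic nerve crushed with forceps 1 mm behind the eyeball. Longitudinal […] cryosections (OCT) stained with anti-GAP43 (1:250) plus fluorescent secondary; regenerating axons counted manually at […] from injury site, ≥8 sections per condition, 6 mice/group; Dunnett's t-test versus injury.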
row,SMILES,Activity
1,COc1cc([C@H]2O[C@H](c3ccc4c(c3)OCO4)[C@@H](C)[C@@H]2C)ccc1O,Active
2,COc1cc(C2OC(c3ccc4c(c3)OCO4)C(C)C2C)ccc1O (racemic),Active
